Laboratory results as given in ChEMBL document CHEMBL1124171, “Ergolines as selective 5-HT1 agonists” (J Med Chem, 1988).

Key:
[1] = tested on: Rattus norvegicus; assay: Effect of Metergoline on the elevation of serum corticosterone, after sc administration (0 mg/kg) No pretreatment; assay type: functional, organism-based
Summary of the method: (§1)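 Male Wistar rats (~150 g) received metergoline (3 mg/kg, ip) or no pretreatment. Drug was given sc in dilute HCl 1 h later, and rats were decapitated 1 h after that. Serum corticosterone was determined spectrofluorometrically. Results are mean ± SE, five rats/group, P < 0.05 versus the corresponding control.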

[2] = tested on: Rattus norvegicus; assay: Decreased accumulation of 5-hydroxytryptophan after decarboxylase inhibition in the hypothalamus of rat at a dose 0.1mg/Kg, sc; assay type: functional, organism-based
Summary of the method: (§2)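 Male Wistar rats (~150 g) got drug sc in dilute HCl. NSD 1015 (100 mg/kg, ip) was given 30 min after drug and 30 min before decapitation. Hypothalamic 5-HTP was measured by LC with electrochemical detection. Results are mean ± SE, five rats per treated group and six controls; significance at P < 0.01.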

[3] = tested on: Rattus norvegicus; assay: Effect of Metergoline on the elevation of serum corticosterone, after sc administration (0.3 mg/kg) Metergoline pretreament; assay type: functional, organism-based; summary of the method: as §1
[4] = tested on: Rattus norvegicus; assay: Effect on homovanillic acid concentration in rat striatum, after 0.1 mg/kg sc administration; assay type: functional; conditions: route subcutaneous
Summary of the method: (§3)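 Male Wistar rats (~150 g) were given drug or apomorphine HCl sc and decapitated 1 h later. Striatal DOPAC and HVA were quantified by LC with electrochemical detection. Results are mean ± SE, five rats/group, P < 0.05.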

[5] = tested on: Rattus norvegicus; assay: Effect on concentration of 5HIAA in rat brain striatum after 0.3 mg/kg sc administration; assay type: functional, organism-based; set-up: dose 0.3 mg/kg
Summary of the method: (§4)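 Male Wistar rats (~150 g) were injected sc with drug in dilute HCl and decapitated 1 h later. Hypothalamus and striatum were dissected and frozen on dry ice. […] Results are mean ± SE, five rats/group, P < 0.05.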

[6] = tested on: Rattus norvegicus; assay: Effect on serotonin in rat whole brain, after sc administration (0.03 mg/kg dose) (experiment 2); assay type: functional, organism-based
[7] = organism: Rattus norvegicus; assay: Effect of […] on the elevation of serum corticosterone at a dose 100 ug/mL PCPA pretreated; assay type: functional, organism-based
Summary of the method: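 Rats got p-chlorophenylalanine (300 mg/kg, ip) or no pretreatment. 24 h later, drug (0.3 mg/kg, sc, dilute HCl) or p-chloroamphetamine HCl (2.5 mg/kg, ip) was given, and rats were killed 1 h after. Serum corticosterone was measured spectrofluorometrically. Results are mean ± SE, five male Wistar rats/group.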

[8] = tested on: Rattus norvegicus; assay: Effect on 5-hydroxyindoleacetic acid in rat whole brain, after sc administration (0.1 mg/kg dose) (experiment 1); assay type: functional, organism-based
Summary of the method: (§5)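 Drug was given sc in dilute HCl to male Wistar rats (~150 g), with decapitation 1 h later. Whole brains were frozen on dry ice and held at −15 °C. […] Results are mean ± SE, five rats/group, P < 0.05 versus vehicle control.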

[9] = tested on: Rattus norvegicus; assay: Effect of Metergoline on the elevation of serum corticosterone, after sc administration (1.0 mg/kg) No pretreatment; assay type: functional, organism-based; summary of the method: as §1
[10] = tested on: Rattus norvegicus; assay: Effect on 3,4- dihydroxyphenylacetic acid concentration in rat striatum, after 0.03 mg/kg sc administration; assay type: functional; conditions: route subcutaneous; summary of the method: as §3
[11] = tested on: Rattus norvegicus; assay: Effect on homovanillic acid concentration in rat striatum, after 0.3 mg/kg sc administration; assay type: functional; conditions: route subcutaneous; summary of the method: as §3
[12] = tested on: Rattus norvegicus; assay: Effect on 5-hydroxyindoleacetic acid in rat whole brain, after sc administration (0.03 mg/kg dose) (experiment 1); assay type: functional, organism-based; summary of the method: as §5
[13] = tested on: Rattus norvegicus; assay: Effect of Metergoline on the elevation of serum corticosterone, after sc administration (0.03 mg/kg) No pretreatment; assay type: functional, organism-based; summary of the method: as §1
[14] = tested on: Rattus norvegicus; assay: Effect on serum corticosterone in serum of rats after sc administration (1 mg/kg dose) (experiment 1); assay type: functional, organism-based
Summary of the method: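 Male Wistar rats (~150 g) housed at 24 °C with lights 7 a.m.–7 p.m. Compound in dilute HCl given sc 1 h before decapitation. Serum corticosterone measured spectrofluorometrically, μg/100 mL. Five rats per group, mean ± SE. Significance set at P < 0.05 versus the vehicle control.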

[15] = tested on: Rattus norvegicus; assay: Decreased accumulation of 5-hydroxytryptophan after decarboxylase inhibition in the hypothalamus of rat at a dose 0.3 mg/Kg, sc; assay type: functional, organism-based; summary of the method: as §2
[16] = tested on: Rattus norvegicus; assay: Effect on 5-hydroxyindoleacetic acid in rat whole brain, after sc administration (0.01 mg/kg dose) (experiment 2); assay type: functional, organism-based; summary of the method: as §5
[17] = tested on: Rattus norvegicus; assay: Effect on concentration of serotonin in rat brain striatum after 0.3 mg/kg sc administration; assay type: functional, organism-based; set-up: dose 0.3 mg/kg; summary of the method: as §4
[18] = tested on: Rattus norvegicus; assay: Effect on 3,4-dihydroxyphenylacetic acid concentration in rat striatum, after 0.3 mg/kg sc administration; assay type: functional; conditions: route subcutaneous; summary of the method: as §3
[19] = tested on: Rattus norvegicus; assay: Effect of Metergoline on the elevation of serum corticosterone, after sc administration (0 mg/kg) Metergoline pretreament; assay type: functional, organism-based; summary of the method: as §1
[20] = Ratio of affinity towards 5-HT1 to 5-HT2 receptor
Summary of the method: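 Frontal cortex from male Wistar rats (140–160 g), homogenate pellet in 0.05 M Tris with 10 μM pargyline and 4 mM Ca²⁺, 250–350 μg protein/sample. 5-HT1: 2 nM [³H]-5-HT, nonspecific with 10 μM 5-HT. […] Eleven concentrations, 0.1–10 000 nM, in duplicate. IC50 from curve fitting of specific binding.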

[21] = tested on: Rattus norvegicus; assay: Effect of Metergoline on the elevation of serum corticosterone, after sc administration (0.3 mg/kg) No pretreatment; assay type: functional, organism-based; summary of the method: as §1
[22] = tested on: Rattus norvegicus; assay: Effect of Metergoline on the elevation of serum corticosterone, after sc administration (0.1 mg/kg) No pretreatment; assay type: functional, organism-based; summary of the method: as §1

C[C@@H]1C=C2c3cccc4c3[C@@H](CN4)C[C@H]2N(C)C1
Serum corticosterone [1]: 4.3 µg/mL
Concentration [2]: 0.73 nM/g
Serum corticosterone [3]: 50.2 µg/mL
Homovanillic acid concentration [4]: 3.65 nM/g
Concentration [5]: < 2.38 mg/kg
Concentration [6]: 2.77 nM/g
Serum corticosterone [7]: 42 µg/mL
Concentration [8]: 1.45 nM/g
Serum corticosterone [9]: 70.8 µg/mL
DOPAC concentration [10]: 3.81 nM/g
Homovanillic acid concentration [11]: 3.27 nM/g
Concentration [12]: 1.52 nM/g
Serum corticosterone [13]: 6.5 µg/mL
Concentration [14]: 70.8 nM/g
Concentration [15]: 0.71 nM/g
Concentration [16]: 2.2 nM/g
Concentration [17]: 1.94 mg/kg
DOPAC concentration [18]: 4.62 nM/g
Serum corticosterone [19]: 6.2 µg/mL
Selectivity ratio [20]: 100
Serum corticosterone [21]: 46.6 µg/mL
Serum corticosterone [22]: 33.8 µg/mL
